In ChEMBL document CHEMBL4007402 (J Med Chem, 2017):

What was measured:
[1] = Growth inhibition of mouse BAF3 cells after 72 hrs by CellTiter-Glo or CCK-8 assay; format: cell-based
Summary of the method: (§1)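 Isogenic murine BaF3 cells transformed with TEL-fused kinases, whose proliferation depends on the fused kinase, were used. Parental BaF3 cells served as the general selectivity counter-screen. The anti-proliferative read-out was reported as GI50.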

[2] = target: Mast/stem cell growth factor receptor Kit (Homo sapiens) (UniProt P10721); assay: Inhibition of recombinant TEL-fused c-KIT (unknown origin) expressed in mouse BAF3 cells assessed as growth inhibition after 72 hrs by CellTiter-Glo or CCK-8 assay; format: cell-based; summary of the method: as §1
Mast/stem cell growth factor receptor Kit (Homo sapiens), sequence (P10721 whole entry, the tested form may be a part): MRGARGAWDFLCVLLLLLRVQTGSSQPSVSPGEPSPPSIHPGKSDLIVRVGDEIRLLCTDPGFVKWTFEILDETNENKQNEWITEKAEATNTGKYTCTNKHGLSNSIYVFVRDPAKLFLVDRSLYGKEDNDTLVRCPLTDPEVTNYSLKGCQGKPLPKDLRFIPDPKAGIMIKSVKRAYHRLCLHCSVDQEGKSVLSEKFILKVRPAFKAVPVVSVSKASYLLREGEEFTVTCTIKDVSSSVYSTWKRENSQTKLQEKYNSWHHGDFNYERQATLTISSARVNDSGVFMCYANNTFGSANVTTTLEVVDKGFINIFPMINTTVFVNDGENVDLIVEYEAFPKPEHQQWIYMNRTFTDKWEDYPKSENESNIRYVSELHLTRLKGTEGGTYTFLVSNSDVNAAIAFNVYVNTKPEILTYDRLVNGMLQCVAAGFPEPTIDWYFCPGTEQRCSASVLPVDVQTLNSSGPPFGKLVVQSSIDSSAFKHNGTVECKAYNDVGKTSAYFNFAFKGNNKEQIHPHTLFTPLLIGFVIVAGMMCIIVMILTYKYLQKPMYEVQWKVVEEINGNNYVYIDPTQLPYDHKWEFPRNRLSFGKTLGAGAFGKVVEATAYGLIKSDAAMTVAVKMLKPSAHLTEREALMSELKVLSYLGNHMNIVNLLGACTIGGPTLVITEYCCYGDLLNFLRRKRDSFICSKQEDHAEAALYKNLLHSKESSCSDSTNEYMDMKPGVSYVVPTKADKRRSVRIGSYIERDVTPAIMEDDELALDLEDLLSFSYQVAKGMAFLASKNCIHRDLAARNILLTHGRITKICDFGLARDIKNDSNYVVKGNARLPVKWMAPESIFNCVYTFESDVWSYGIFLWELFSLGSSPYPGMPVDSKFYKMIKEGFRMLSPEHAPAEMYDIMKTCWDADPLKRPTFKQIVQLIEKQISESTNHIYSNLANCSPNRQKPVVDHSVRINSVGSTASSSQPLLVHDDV

[3] = target: Tyrosine-protein kinase ABL1 (Homo sapiens) (UniProt P00519); assay: Inhibition of recombinant TEL-fused ABL (unknown origin) expressed in mouse BAF3 cells assessed as growth inhibition after 72 hrs by CellTiter-Glo or CCK-8 assay; format: cell-based; summary of the method: as §1
Tyrosine-protein kinase ABL1 (Homo sapiens), sequence (P00519 whole entry, the tested form may be a part): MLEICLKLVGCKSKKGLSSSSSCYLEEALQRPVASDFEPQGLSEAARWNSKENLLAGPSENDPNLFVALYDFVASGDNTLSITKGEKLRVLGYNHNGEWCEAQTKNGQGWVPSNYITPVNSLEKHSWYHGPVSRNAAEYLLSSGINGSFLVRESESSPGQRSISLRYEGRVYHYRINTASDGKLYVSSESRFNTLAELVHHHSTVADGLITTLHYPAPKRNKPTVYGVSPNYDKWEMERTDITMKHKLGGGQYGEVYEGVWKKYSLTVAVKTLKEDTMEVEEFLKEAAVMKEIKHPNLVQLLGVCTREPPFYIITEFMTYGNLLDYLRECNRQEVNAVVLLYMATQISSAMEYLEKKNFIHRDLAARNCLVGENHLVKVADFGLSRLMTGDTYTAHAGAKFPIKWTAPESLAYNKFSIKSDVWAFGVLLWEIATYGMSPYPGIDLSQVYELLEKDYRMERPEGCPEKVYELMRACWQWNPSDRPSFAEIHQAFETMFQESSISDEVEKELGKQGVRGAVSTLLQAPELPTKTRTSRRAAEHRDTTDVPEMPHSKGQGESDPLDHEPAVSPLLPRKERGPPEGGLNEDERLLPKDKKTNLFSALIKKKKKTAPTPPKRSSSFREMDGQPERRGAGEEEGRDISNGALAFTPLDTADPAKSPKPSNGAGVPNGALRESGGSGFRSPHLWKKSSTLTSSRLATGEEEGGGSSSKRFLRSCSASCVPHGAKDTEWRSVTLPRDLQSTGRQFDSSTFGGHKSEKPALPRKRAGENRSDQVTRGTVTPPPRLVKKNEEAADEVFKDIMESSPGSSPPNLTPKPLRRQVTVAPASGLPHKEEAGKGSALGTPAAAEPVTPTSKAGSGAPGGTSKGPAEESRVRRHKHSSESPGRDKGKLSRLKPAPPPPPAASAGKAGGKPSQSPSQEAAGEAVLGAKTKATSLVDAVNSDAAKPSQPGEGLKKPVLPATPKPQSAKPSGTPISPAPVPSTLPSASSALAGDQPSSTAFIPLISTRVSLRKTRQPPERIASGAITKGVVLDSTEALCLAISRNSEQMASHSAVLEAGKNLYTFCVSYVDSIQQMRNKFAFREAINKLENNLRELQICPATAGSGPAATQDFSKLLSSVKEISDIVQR

[4] = target: Platelet-derived growth factor receptor alpha (Homo sapiens) (UniProt P16234); assay: Inhibition of recombinant TEL-fused PDGFR-alpha (unknown origin) expressed in mouse BAF3 cells assessed as growth inhibition after 72 hrs by CellTiter-Glo or CCK-8 assay; format: cell-based; summary of the method: as §1
Platelet-derived growth factor receptor alpha (Homo sapiens), sequence (P16234 whole entry, the tested form may be a part): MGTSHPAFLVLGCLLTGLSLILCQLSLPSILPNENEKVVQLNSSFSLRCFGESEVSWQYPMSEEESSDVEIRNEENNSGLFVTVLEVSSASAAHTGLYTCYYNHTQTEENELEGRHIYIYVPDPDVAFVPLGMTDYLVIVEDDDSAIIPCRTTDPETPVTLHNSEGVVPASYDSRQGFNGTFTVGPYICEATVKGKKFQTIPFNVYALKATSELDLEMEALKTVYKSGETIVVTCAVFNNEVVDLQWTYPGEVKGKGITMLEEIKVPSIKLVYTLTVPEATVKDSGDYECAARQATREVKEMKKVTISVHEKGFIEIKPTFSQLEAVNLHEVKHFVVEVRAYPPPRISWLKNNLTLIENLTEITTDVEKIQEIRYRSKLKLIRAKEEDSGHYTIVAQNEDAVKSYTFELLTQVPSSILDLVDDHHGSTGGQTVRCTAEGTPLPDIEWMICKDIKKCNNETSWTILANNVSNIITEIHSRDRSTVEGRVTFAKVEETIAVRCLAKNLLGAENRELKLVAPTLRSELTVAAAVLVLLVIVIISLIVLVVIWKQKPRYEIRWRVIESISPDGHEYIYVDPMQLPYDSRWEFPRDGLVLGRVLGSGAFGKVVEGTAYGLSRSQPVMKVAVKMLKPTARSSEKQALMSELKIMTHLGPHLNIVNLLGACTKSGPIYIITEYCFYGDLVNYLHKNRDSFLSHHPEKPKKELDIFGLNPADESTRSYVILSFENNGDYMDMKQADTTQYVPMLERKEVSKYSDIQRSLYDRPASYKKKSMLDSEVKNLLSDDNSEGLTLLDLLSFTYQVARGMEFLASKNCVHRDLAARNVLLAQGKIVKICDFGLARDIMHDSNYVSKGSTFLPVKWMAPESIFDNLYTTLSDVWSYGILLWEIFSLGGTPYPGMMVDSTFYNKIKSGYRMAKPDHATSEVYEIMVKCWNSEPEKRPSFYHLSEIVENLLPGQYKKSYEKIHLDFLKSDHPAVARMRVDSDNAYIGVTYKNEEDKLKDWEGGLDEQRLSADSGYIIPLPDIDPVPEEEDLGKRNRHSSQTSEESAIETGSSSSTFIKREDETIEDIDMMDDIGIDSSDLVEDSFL

[5] = target: Platelet-derived growth factor receptor beta (Homo sapiens) (UniProt P09619); assay: Inhibition of recombinant TEL-fused PDGFR-beta (unknown origin) expressed in mouse BAF3 cells assessed as growth inhibition after 72 hrs by CellTiter-Glo or CCK-8 assay; format: cell-based; summary of the method: as §1
[6] = target: Receptor-type tyrosine-protein kinase FLT3 (Homo sapiens) (UniProt P36888); assay: Inhibition of recombinant TEL-fused FLT3 (unknown origin) expressed in mouse BAF3 cells assessed as growth inhibition after 72 hrs by CellTiter-Glo or CCK-8 assay; format: cell-based; summary of the method: as §1
Receptor-type tyrosine-protein kinase FLT3 (Homo sapiens), sequence (P36888 whole entry, the tested form may be a part): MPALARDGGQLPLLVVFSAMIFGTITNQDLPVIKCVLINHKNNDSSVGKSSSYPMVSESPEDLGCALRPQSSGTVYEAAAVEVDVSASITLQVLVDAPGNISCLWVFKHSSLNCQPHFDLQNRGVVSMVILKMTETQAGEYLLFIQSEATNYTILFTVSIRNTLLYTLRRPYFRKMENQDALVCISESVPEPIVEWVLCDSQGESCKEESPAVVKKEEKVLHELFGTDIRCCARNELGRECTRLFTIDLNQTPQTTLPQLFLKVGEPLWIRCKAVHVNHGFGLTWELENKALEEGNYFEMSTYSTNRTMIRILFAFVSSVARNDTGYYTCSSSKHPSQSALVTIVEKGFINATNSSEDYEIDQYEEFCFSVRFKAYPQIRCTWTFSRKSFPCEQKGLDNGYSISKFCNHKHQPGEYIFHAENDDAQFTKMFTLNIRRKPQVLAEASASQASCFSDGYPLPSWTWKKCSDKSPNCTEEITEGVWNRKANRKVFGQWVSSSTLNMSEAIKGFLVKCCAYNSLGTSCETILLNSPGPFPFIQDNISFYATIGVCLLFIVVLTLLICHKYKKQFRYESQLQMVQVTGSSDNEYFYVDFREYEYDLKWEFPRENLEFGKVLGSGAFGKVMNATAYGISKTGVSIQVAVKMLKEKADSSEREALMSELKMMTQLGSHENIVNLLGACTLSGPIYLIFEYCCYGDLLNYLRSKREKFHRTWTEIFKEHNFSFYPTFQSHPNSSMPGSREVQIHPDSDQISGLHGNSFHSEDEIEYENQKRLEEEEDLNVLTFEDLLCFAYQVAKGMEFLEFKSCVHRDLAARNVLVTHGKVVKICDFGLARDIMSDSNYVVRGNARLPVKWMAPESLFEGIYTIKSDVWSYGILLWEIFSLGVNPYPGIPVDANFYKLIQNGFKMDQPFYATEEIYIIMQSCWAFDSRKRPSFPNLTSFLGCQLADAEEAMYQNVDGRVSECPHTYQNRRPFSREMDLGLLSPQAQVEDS

[7] = target: Epidermal growth factor receptor (Homo sapiens) (UniProt P00533); assay: Inhibition of recombinant TEL-fused EGFR (unknown origin) expressed in mouse BAF3 cells assessed as growth inhibition after 72 hrs by CellTiter-Glo or CCK-8 assay; format: cell-based; summary of the method: as §1
[8] = target: T1, Tyrosine-protein kinase JAK3 (Homo sapiens) (UniProt P52333); assay: Inhibition of recombinant TEL-fused JAK3 (unknown origin) expressed in mouse BAF3 cells assessed as growth inhibition after 72 hrs by CellTiter-Glo or CCK-8 assay; format: cell-based; summary of the method: as §1
T1 sequence (whole entry): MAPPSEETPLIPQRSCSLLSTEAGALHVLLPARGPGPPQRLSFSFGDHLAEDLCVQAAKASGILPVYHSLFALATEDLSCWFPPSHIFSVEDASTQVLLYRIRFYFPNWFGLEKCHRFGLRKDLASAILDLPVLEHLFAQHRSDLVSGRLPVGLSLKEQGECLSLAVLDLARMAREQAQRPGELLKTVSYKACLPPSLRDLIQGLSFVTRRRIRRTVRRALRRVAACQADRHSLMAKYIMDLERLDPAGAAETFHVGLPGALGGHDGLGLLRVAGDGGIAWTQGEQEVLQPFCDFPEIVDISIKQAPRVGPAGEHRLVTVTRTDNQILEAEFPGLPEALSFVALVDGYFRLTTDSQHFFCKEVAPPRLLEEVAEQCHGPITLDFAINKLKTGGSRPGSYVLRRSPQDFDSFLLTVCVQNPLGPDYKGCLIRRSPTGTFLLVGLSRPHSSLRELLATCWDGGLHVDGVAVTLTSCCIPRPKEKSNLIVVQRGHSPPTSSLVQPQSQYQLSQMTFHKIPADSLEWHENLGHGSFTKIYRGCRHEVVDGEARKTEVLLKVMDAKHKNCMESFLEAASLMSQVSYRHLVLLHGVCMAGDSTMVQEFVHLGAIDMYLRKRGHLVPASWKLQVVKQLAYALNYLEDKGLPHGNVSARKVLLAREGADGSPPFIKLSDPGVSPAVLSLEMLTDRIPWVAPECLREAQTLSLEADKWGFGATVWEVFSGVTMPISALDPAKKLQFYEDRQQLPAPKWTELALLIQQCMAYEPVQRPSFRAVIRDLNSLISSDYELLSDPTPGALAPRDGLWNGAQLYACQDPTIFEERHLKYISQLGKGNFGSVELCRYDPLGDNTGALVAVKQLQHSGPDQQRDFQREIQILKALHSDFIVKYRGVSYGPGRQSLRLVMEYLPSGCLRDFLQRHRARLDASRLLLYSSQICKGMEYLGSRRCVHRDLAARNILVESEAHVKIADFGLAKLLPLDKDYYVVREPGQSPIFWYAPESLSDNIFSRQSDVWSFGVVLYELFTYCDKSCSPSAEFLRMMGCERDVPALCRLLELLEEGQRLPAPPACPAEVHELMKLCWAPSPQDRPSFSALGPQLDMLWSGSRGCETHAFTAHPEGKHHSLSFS

[9] = target: Tyrosine-protein kinase BTK (Homo sapiens, UniProt Q06187); assay: Inhibition of full-length recombinant human His-tagged BTK expressed in baculovirus expression system using Poly(4:1 Glu, Tyr) as substrate after 1 hr by ADP-Glo kinase assay
[10] = target: Mitogen-activated protein kinase 14 (Homo sapiens, UniProt Q16539); assay: Inhibition of full-length recombinant human GST-tagged p38alpha expressed in Escherichia coli by Z'-LYTE assay
Mitogen-activated protein kinase 14, sequence (Q16539 whole entry, the tested form may be a part): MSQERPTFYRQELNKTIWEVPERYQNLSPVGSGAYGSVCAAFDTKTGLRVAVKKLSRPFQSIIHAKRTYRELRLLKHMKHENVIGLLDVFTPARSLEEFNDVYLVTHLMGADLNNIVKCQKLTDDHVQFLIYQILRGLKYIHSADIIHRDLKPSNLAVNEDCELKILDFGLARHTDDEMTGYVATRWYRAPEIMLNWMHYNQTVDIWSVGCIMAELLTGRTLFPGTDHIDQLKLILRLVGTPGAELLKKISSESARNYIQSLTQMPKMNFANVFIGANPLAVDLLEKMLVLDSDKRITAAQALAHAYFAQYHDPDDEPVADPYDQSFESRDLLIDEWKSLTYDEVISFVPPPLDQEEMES

[11] = target: Epithelial discoidin domain-containing receptor 1 (Homo sapiens, UniProt Q08345); assay: Inhibition of human GST-tagged DDR1 catalytic domain expressed in baculovirus expression system by LanthaScreen assay
[12] = target: T2, Cytoplasmic tyrosine-protein kinase BMX (Homo sapiens) (UniProt P51813)
T2 sequence (whole entry): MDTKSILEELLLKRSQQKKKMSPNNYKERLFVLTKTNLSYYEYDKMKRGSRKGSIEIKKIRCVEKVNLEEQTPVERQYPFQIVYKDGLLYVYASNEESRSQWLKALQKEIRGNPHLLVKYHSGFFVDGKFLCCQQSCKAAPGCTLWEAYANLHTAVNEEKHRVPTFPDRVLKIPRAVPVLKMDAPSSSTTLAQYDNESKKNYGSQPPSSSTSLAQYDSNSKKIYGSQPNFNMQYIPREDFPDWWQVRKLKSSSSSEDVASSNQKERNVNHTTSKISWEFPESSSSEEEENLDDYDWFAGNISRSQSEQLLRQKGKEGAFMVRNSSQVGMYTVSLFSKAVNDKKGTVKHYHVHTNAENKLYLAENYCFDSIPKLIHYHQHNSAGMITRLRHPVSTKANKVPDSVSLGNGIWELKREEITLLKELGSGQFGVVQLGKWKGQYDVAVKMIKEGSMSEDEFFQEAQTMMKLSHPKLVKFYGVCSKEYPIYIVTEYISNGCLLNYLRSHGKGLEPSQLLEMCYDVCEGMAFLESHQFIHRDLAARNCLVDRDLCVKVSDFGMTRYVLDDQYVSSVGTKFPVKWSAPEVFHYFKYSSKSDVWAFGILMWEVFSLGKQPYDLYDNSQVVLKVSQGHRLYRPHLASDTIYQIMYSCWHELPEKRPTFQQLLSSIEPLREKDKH

[13] = target: Tyrosine-protein kinase Blk (Homo sapiens) (UniProt P51451); assay: Inhibition of recombinant TEL-fused BLK (unknown origin) expressed in mouse BAF3 cells assessed as growth inhibition after 72 hrs by CellTiter-Glo or CCK-8 assay; format: cell-based; summary of the method: as §1
Tyrosine-protein kinase Blk (Homo sapiens), sequence (P51451 2-505 limits assumed): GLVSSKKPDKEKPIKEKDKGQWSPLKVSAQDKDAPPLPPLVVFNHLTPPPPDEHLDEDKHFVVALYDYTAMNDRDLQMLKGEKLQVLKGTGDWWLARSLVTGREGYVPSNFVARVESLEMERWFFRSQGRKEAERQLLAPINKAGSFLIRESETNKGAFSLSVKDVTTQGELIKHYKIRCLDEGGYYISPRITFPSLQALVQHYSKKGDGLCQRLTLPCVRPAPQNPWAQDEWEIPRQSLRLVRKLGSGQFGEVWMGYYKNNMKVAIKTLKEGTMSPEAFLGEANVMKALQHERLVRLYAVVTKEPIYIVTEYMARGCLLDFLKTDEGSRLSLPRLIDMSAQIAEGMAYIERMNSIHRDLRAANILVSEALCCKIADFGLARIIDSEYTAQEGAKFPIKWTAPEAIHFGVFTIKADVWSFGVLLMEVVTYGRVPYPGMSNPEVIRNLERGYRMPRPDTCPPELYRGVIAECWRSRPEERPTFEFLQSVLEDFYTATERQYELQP

GI50 [2]	GI50 [3]	GI50 [4]	GI50 [5]	GI50 [6]	GI50 [7]	GI50 [8]	IC50 [9]	IC50 [10]	IC50 [11]	GI50 [12]	GI50 [13]	Compound	GI50 at 72 h [1]
2800 nM	2510 nM	370 nM	790 nM	> 10000 nM	> 10000 nM	> 10000 nM	> 10000 nM	89 nM	212 nM	610 nM	–	CCC(=O)Nc1cc(Nc2ncc(C(=O)Nc3cc(NC(=O)c4cc(OC)c(OC)c(OC)c4)ccc3C)c(NC)n2)ccc1C	> 10000 nM
170 nM	44 nM	45 nM	59 nM	8600 nM	> 10000 nM	8300 nM	–	–	–	85 nM	6500 nM	CCC(=O)Nc1cc(Nc2ncc(C(=O)Nc3cc(NC(=O)c4cccc(C(F)(F)F)c4)ccc3C)c(NC)n2)ccc1C	> 10000 nM
380 nM	118 nM	99 nM	130 nM	> 10000 nM	> 10000 nM	> 10000 nM	–	–	–	13 nM	5900 nM	C=CC(=O)Nc1cc(Nc2ncc(C(=O)Nc3cc(NC(=O)c4cccc(C(F)(F)F)c4)ccc3C)c(NC)n2)ccc1C	> 10000 nM
